# Measurements as given in ChEMBL document CHEMBL4513216, “Probing the Open Global Health Chemical Diversity Library for Multistage-Active Starting Points for Next-Generation Antimalarials” (ACS Infect Dis, 2020).
# Test: Toxicity liver stage against HepG2, at 10uM
# Type: cell-based
# Parameters: test concentration 10 uM, cell line HepG2-A16-CD81EGFP
# Conditions: human, HepG2-A16-CD81EGFP cells; read-out: INHIBITION
# Method in brief: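 Uninfected HepG2-A16-CD81EGFP cells, 3 × 10^3 per well, 1536-well, plated on prespotted compound at 10 μM final, parasite-free screening media added to match infected plates; puromycin 10 μM positive, DMSO 0.5% negative; run in parallel with 48 h PbLuc assay at 37 °C, 5% CO2; viability by CellTiter-Glo luminescence, normalized to controls.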
row,SMILES,cytotoxicity at 10 µM
1,FC(F)(F)c1ccc(CNC[C@H]2COCc3nc4cccnc4n32)cc1,8.04%
2,COc1ccccc1-c1nnc([C@H]2CCN(C(C)=O)C2)o1,4.71%
3,O=C(Cc1noc(C(=O)NCC2CC2)n1)Nc1cccc(C(F)(F)F)c1,8.13%
4,COCCn1cnc2ccc(NC(=O)C(C)C)cc2c1=O,-9.46%
5,Cc1ccoc1C(=O)N1CCCc2c(c(=O)n(C)n2C)C1,11.7%
6,COCc1nnn2c1CN(C(=O)c1c[nH]cn1)CCC2,2.02%
7,COCc1nn(C)c2c1CN(C(=O)c1ccno1)CC2,12.7%
8,O=C([C@@H]1CC[C@@H]2[C@@H](CCN2c2ncccn2)O1)N1CCCO1,8.79%
9,CCn1ncc2c1C(COC)CN(Cc1ccco1)C2 (centres undefined),7.1%
10,Cc1nnc2ccc(N3CCC(C(=O)Nc4nccs4)CC3)nn12,3.89%
11,CCOc1ccc(NC(C)=O)cc1S(=O)(=O)Nc1nccs1,-8.2%
12,Cc1ocnc1C(=O)N(C)[C@@H]1CCC[C@@H](N2CCCC2)[C@@H]1O,-3.7%
13,Cc1cc(N(C)C)nc(C2COCCN2Cc2csc(C)n2)n1 (centres undefined),1.75%
14,Cc1cc(C(=O)NCc2ccc(-c3n[nH]cc3C(=O)N(C)C)cc2)on1,4.29%
15,Cc1cc(-c2cnc(NC3CC3)nc2-c2ccc(C)o2)on1,2.26%
16,Cc1noc(C)c1CNCC1CNc2ccnn2C1 (centres undefined),-2.72%
17,Cc1csc(CCNc2ccc(C#N)cc2F)n1,2.17%
18,CN(C)c1ccccc1CN1CCCCC1CNS(C)(=O)=O (centres undefined),0.212%
19,COc1ccc(COCC(=O)N2CCC(c3nncn3C)CC2)cc1,4.9%
20,Cn1cnnc1C1CCN(C(=O)COCc2ccccc2Cl)CC1,-6.07%
21,CCc1n[nH]c(=O)c(C(=O)N2CCSCC2)c1CC,19.5%
22,O=C1CCc2cc(S(=O)(=O)NC(=O)c3ccc4c(c3)OCO4)ccc2N1,-17.8%
23,N#Cc1ccccc1CNC(C(=O)N1CCOCC1)c1ccccc1 (centres undefined),11%
24,CN(C(=O)Nc1nncs1)C1CCN(c2ccccc2Cl)C1=O (centres undefined),-7.04%
25,CCS(=O)(=O)CCNC(=O)NC(C)c1cc(C)sc1C (centres undefined),-3.4%
26,COc1cc(CN(C)Cc2ccncc2)c(SC)cc1OC,5.54%
27,CC(C)C(=O)NS(=O)(=O)c1ccc2c(c1)N(C)CCC2,-0.447%

row,SMILES,cytotoxicity at 10 µM
1,Cc1nccn1-c1ccc(CNC(=O)c2ccc([S+](C)[O-])cc2)cn1 (centres undefined),-18.1%
2,CC(C)N1CCC(N(C)c2ccnc(N(C)C)n2)CC1,-3.3%
3,Cc1nonc1C(=O)N1CCc2c(ncn2CCc2ccccc2)C1,-0.207%
4,Cc1cc(C(=O)N2CC[C@H]3[C@H]2CCN3S(C)(=O)=O)c(C)o1,-83.1%
5,CCN(C)c1ncnc2c1CCN(c1ccc(C)nn1)CC2,-94.7%
6,CC(=O)N1CCC2(CC1)c1ncc(-c3ccc(F)cc3)n1CCN2C,-101%
7,O=C([C@H]1CCCO1)N1CC[C@H](O)[C@@H]1Cc1cccnc1,-105%
8,Cn1cc(C2COC3(CCN(C(=O)c4cnccn4)CC3)C2)cn1 (centres undefined),-68.5%
9,CC1=N[C@@]2(CC[C@@H]3CN(S(=O)(=O)CC(C)C)C[C@@H]32)C(=O)N1C,-84.6%
10,Cn1nc(Cn2ccnc2)c2c1CN(C(=O)c1ccc[nH]1)C2,-62.7%
11,CCC1=N[C@@]2(CC[C@@H]3CN(C(=O)NCc4cccc(F)c4)C[C@@H]32)C(=O)N1,-69.4%
12,COCCCn1c(CN2CCSCC2)cnc1S(=O)(=O)C1CCCC1,-3.89%
13,COCCCC1(C(=O)O)CCCN(C(=O)c2ccc(Cl)cc2F)C1 (centres undefined),-0.37%
14,Cc1ccccc1OC1(C(=O)O)CCN(C(=O)CCc2ccco2)CC1,1.5%
15,CSCCC(=O)NCc1cc2n(n1)CCCN(C1CCCCC1)C2,19.9%
16,CCN(CC)CCN(C)Cc1cn(C)nc1-c1ccc2c(c1)OCCO2,2.95%
17,CCS(=O)(=O)N1CCC2(CCCN(Cc3ccc(F)c(F)c3)C2=O)C1 (centres undefined),17.6%
18,CNc1ncc(CN(C)C(=O)c2c[nH]nc2-c2cccc(F)c2)cn1,-4.69%
19,CSCCNC(=O)c1coc(COc2ccc3sc(C)nc3c2)n1,-1.51%
20,CCOC(=O)c1coc(N2CCC(C(C)N3CCCC3)CC2)n1 (centres undefined),-1.89%
21,O=C(NCc1cccc(C(F)(F)F)c1)C(c1cccnc1)N1CCCC1 (centres undefined),6.63%
22,Cn1cc(CN2CC[C@@H]3[C@@H](CCC(=O)N3CC3CCNCC3)C2)cn1,1.73%
23,Cn1ccnc1CN1CCC(c2nc3ccccc3n2C)CC1,1.42%
24,CN(Cc1nccn1C)C(=O)c1cccc(CCC(C)(C)O)c1,1.26%
25,NC(=O)NCC(=O)N1CCCC(c2nccn2Cc2ccncc2)C1 (centres undefined),5.07%
26,Cc1nccn1CCN(C)c1nc(-c2ccc(Cl)cc2)nc2c1CNC2,-29.5%
27,Cc1ncsc1CCN(C)C(=O)CN1CCCCC1=O,-14.8%

row,SMILES,cytotoxicity at 10 µM
1,CCN(C)C[C@@H]1CN(S(=O)(=O)c2ccc(OC)cc2)C[C@@H]1CO,14.8%
2,O=c1[nH]nc(CCCN2CCOCC2)n1-c1ccc(F)cc1F,4.54%
3,CC(=O)N1CCC(c2nccnc2Oc2ccccc2)CC1,3.7%
4,COCCCNC(=O)CN(C)C(=O)c1ccc(-n2cccc2)cc1O,-13.5%
5,Cc1nc2c(c(C)c1CC(=O)NCc1ccccc1F)c(=O)[nH]n2C,-5.52%
6,CCNc1cc2c(nn1)CCN(C(=O)c1ccoc1)C2,-6.9%
7,CCc1nc(CN2CCCN(C(=O)c3cc(C)on3)CC2)cs1,-7.81%
8,O=C(CN1CCCC(Cn2cncn2)C1)NCc1ccco1 (centres undefined),-0.587%
9,c1ccc(CCN2CCOC(Cn3cccn3)C2)nc1 (centres undefined),-4.48%
10,CCc1nc(CN2CCN(C(=O)C3CCCCC3)CC2)cs1,3.64%
11,c1cc(CN2CCOCC3(CCN(CC4CCOCC4)CC3)C2)ccn1,-82.6%
12,COC[C@@]12CCC[C@@H]1CN(C(=O)Cc1ccccn1)C2,-96.7%
13,CN(C)Cc1noc2c1CN(C(=O)c1ccncc1)CC2,-1.28%
14,COCCNC(=O)[C@@]12CCO[C@@H]1CCN(Cc1ccc(OC)cc1)C2,-77.8%
15,O=C(Cc1ccccc1F)N1C[C@@H]2COC[C@]2(COc2cccnc2)C1,9.29%
16,O=c1ccc2c(n1Cc1cccnc1)CCN(C1CCOC1)CC2 (centres undefined),9.58%
17,c1cc2c(cc1CN1C[C@@H]3COC[C@@H](N4CCCC4)[C@@H]3C1)OCO2,4.62%
18,Cc1cccc(CN2CCS(=O)(=O)[C@@H]3CCN(S(C)(=O)=O)CC[C@@H]32)n1,-3.34%
19,CC(=O)N1CCO[C@@H]2CN(Cc3ccccc3F)C[C@@H]2C1,-108%
20,CN1C(=O)C2(CCN(C(=O)c3ccccc3)CC2)c2cc(F)ccc21,-106%
21,CN(C)S(=O)(=O)N1CC[C@]2(C[C@@H](OCc3ccccn3)CO2)C1,10.1%
22,Cc1ccc(C(=O)N2CCN3C[C@H](Oc4cccnc4)C[C@H]3C2)cn1,4.66%
23,CC(C)N1CCn2c(COCC3CCOCC3)cnc2C1C (centres undefined),8.22%
24,CC(c1ccc2c(c1)OCO2)n1cc2nc(N(C)C)[nH]cc-2c1=O (centres undefined),-2.72%
25,N#Cc1ccc(C(=O)O)nc1C=Cc1cccc(Br)c1,5.09%
